Measurements collected from several papers.
Lines come from different studies, so protocols differ.

FC(F)(F)c1ccc(C(c2c[nH]c3ccccc23)c2c[nH]c3ccccc23)cc1 has an inhibition of 95% (DU-145; cell growth or viability, MTT; 100 µM, 48 h).
The IC50 of COc1cc(Nc2nccc(-c3cnn4nc(OC)ccc34)n2)cc(C(F)(F)F)c1 is reported as 190 nM (LOU-NH91; cell growth or viability, ATP luminescence).
CC(C)n1cc(C(c2ccc(/C=C/C(=O)O)s2)c2cn(C(C)C)c3ccccc23)c2ccccc21 has an inhibition of 94% (DU-145; cell growth or viability, MTT; 100 µM, 48 h).
COc1cc2c(cc1OS(N)(=O)=O)CCN(Cc1cccc(C)c1)C2 has a GI50 of 41700 nM (DU-145; cell growth or viability, WST-1; 96 h).
COc1ccc2c(N(C)c3ccc(/C(C)=N/OCCN)cc3)c3c(Cl)coc3nc2c1 gave an inhibition of 70% (LNCaP; cell migration; 1 µM, 24 h).
With COc1ccc(-c2ccc(-c3ccc(C(=N)N)nc3)s2)cc1Cl the GI50 was 1720 nM (BT-549; cell growth or viability, SRB).
For COc1cc2c(cc1OS(N)(=O)=O)CCN(Cc1cccc([N+](=O)[O-])c1)C2, the GI50 was 3030 nM (DU-145; cell growth or viability, WST-1; 96 h).
With O=C1Nc2ccccc2C1=NNc1nnc2n1N=C(c1ccccc1)CS2 the inhibition was 16% (DU-145; cell growth or viability, SRB; 10 µM).
COc1cc2c(cc1O)CCN(Cc1cccc(OC(F)(F)F)c1)C2 has a GI50 of 55000 nM (DU-145; cell growth or viability, WST-1; 96 h).
COc1cccc(Oc2ccccc2NC(=O)CNC(=O)c2cccc3ccccc23)c1 gave a GI50 of 112 nM (SF-295; cell growth or viability, SRB; 48 h).
For O=C(O)c1ccc(C(c2c[nH]c3ccccc23)c2c[nH]c3ccccc23)cc1, the inhibition was 100% (LNCaP; cell growth or viability, MTT; 100 µM, 48 h).
With CC(C)C[C@H](NC(=O)[C@H](Cc1ccccc1)NC(=O)c1cnccn1)B(O)O the IC50 was 7.9 nM (LN-229; cell growth or viability, ATP luminescence).
For CCc1cccc(CN2CCc3cc(O)c(OC)cc3C2)c1, the GI50 was > 100000 nM (DU-145; cell growth or viability, WST-1; 96 h).
With Cn1cc(C(c2ccc(C(=O)O)cc2)c2cn(C)c3ccccc23)c2ccccc21 the inhibition was 95% (LNCaP; cell growth or viability, MTT; 100 µM, 48 h).
The GI50 of COc1cc2c(cc1O)CCN(Cc1cccc([N+](=O)[O-])c1)C2 is reported as > 100000 nM (DU-145; cell growth or viability, WST-1; 96 h).
The inhibition of Cc1cccc2c(C(c3ccc(/C=C/C(=O)O)s3)c3c[nH]c4c(C)cccc34)c[nH]c12 is reported as 78% (DU-145; cell growth or viability, MTT; 100 µM, 48 h).
